Test results published in ChEMBL document CHEMBL1154787, “Enaminonitrile in heterocyclic synthesis: synthesis and antimicrobial evaluation of some new pyrazole, isoxazole and pyrimidine derivatives incorporating a benzothiazole moiety” (2009).
≈ marks a conversion by molar mass, not a printed value.

What was measured:
Type in all cases: functional
Escherichia coli [1] = assay: Antibacterial activity against Escherichia coli after 24-48 hrs by microdilution susceptibility test
Method in brief: (§1)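 MIC by twofold serial dilution in wells, tested only for compounds giving inhibition zones >10 mm; microbial suspensions at 10⁶ CFU/mL inoculated into wells, incubated at 36 °C for 24–48 h, then MIC read.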

Bacillus thuringiensis [2] = assay: Antibacterial activity against Bacillus thuringiensis assessed as zone of inhibition diameter at 1 mg/mL after 24 hrs […]; settings: read-out: DIZ
Method in brief: (§2)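 Agar diffusion: 5 mm sterile filter-paper disks loaded with test compound in DMF (1 mg/mL) placed on agar seeded with the bacterium, in triplicate; DMF alone as control; incubated 37 °C for 24 h; mean inhibition-zone diameter recorded in mm.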

Bacillus subtilis [3] = assay: Antibacterial activity against Bacillus subtilis assessed as zone of inhibition diameter at 1 mg/mL after 24 hrs […]; settings: read-out: DIZ; method in brief: as §2
Bacillus subtilis [4] = assay: Antibacterial activity against Bacillus subtilis after 24-48 hrs by microdilution susceptibility test; method in brief: as §1
Pseudomonas aeruginosa [5] = assay: Antibacterial activity against Pseudomonas aeruginosa after 24-48 hrs by microdilution susceptibility test; method in brief: as §1
Escherichia coli [6] = assay: Antibacterial activity against Escherichia coli assessed as zone of inhibition diameter at 1 mg/mL after 24 hrs […]; settings: read-out: DIZ; method in brief: as §2
Pseudomonas aeruginosa [7] = assay: Antibacterial activity against Pseudomonas aeruginosa assessed as zone of inhibition diameter at 1 mg/mL after 24 hrs […]; settings: read-out: DIZ; method in brief: as §2
Bacillus thuringiensis [8] = assay: Antibacterial activity against Bacillus thuringiensis after 24-48 hrs by microdilution susceptibility test; method in brief: as §1
Fusarium oxysporum [9] = assay: Antifungal activity against Fusarium oxysporum after 24-48 hrs by microdilution susceptibility test; method in brief: as §1
Botrytis fabae = assay: Antifungal activity against Botrytis fabae after 24-48 hrs by microdilution susceptibility test; method in brief: as §1
Fusarium oxysporum [10] = assay: Antifungal activity against Fusarium oxysporum assessed as zone of inhibition diameter at 1 mg/mL after 48 hrs […]; settings: read-out: DIZ
Method in brief: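 Agar diffusion: 5 mm sterile filter-paper disks loaded with test compound in DMF (1 mg/mL) placed on agar seeded with the fungus, in triplicate; DMF alone as control; incubated at 37 °C for fungal plates; mean inhibition-zone diameter recorded in mm.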

Compound	MIC (Escherichia coli [1]) [µg/mL]	zone of inhibition at 1000 µg/mL (Bacillus thuringiensis [2]) [mm]	zone of inhibition at 1000 µg/mL (Bacillus subtilis [3]) [mm]	MIC (Bacillus subtilis [4]) [µg/mL]	MIC (Pseudomonas aeruginosa [5]) [µg/mL]	zone of inhibition at 1000 µg/mL (Escherichia coli [6]) [mm]	zone of inhibition at 1000 µg/mL (Pseudomonas aeruginosa [7]) [mm]	MIC (Bacillus thuringiensis [8]) [µg/mL]	MIC (Fusarium oxysporum [9]) [µg/mL]	MIC (Botrytis fabae) [µg/mL]	zone of inhibition at 1000 µg/mL (Fusarium oxysporum [10]) [mm]
CN[C@@H]1[C@H](O[C@H]2[C@H](O[C@H]3[C@H](O)[C@@H](O)[C@H](N=C(N)N)[C@@H](O)[C@@H]3N=C(N)N)O[C@@H](C)[C@]2(O)C=O)O[C@@H](CO)[C@H](O)[C@H]1O [STREPTOMYCIN]	6.25 (≈ 10.7 µM)	37	43	3.12 (≈ 5.37 µM)	6.25 (≈ 10.7 µM)	37	37	6.25 (≈ 10.7 µM)	–	–	–
N=c1c(C(=O)Nc2nc3ccccc3s2)cnc2ccccn12	12.5 (≈ 38.9 µM)	31	37	6.25 (≈ 19.4 µM)	50 (≈ 156 µM)	31	19	12.5 (≈ 38.9 µM)	25 (≈ 77.8 µM)	6.25 (≈ 19.4 µM)	25
N#Cc1cncn(-c2nc3ccccc3s2)c1=O	50 (≈ 197 µM)	19	31	12.5 (≈ 49.2 µM)	50 (≈ 197 µM)	19	19	50 (≈ 197 µM)	50 (≈ 197 µM)	12.5 (≈ 49.2 µM)	19
N#C/C(=C/N)C(=O)Nc1nc2ccccc2s1	25 (≈ 102 µM)	19	13	100 (≈ 409 µM)	100 (≈ 409 µM)	25	13	50 (≈ 205 µM)	12.5 (≈ 51.2 µM)	6.25 (≈ 25.6 µM)	31
CN(C)/C=C(\C#N)C(=O)Nc1nc2ccccc2s1	100 (≈ 367 µM)	25	13	100 (≈ 367 µM)	50 (≈ 184 µM)	13	19	25 (≈ 91.8 µM)	25 (≈ 91.8 µM)	25 (≈ 91.8 µM)	25
Nc1oncc1C(=O)Nc1nc2ccccc2s1	50 (≈ 192 µM)	25	19	50 (≈ 192 µM)	50 (≈ 192 µM)	19	19	25 (≈ 96.1 µM)	25 (≈ 96.1 µM)	6.25 (≈ 24 µM)	25
N#C/C(=C\NN)C(=O)Nc1nc2ccccc2s1	25 (≈ 96.4 µM)	19	13	100 (≈ 386 µM)	25 (≈ 96.4 µM)	25	25	50 (≈ 193 µM)	50 (≈ 193 µM)	6.25 (≈ 24.1 µM)	19
Nc1c(C(=O)Nc2nc3ccccc3s2)cnc2nnnn12	50 (≈ 160 µM)	31	43	3.12 (≈ 10 µM)	50 (≈ 160 µM)	19	19	12.5 (≈ 40 µM)	6.25 (≈ 20 µM)	3.12 (≈ 10 µM)	37
OC(Cn1cncn1)(Cn1cncn1)c1ccc(F)cc1F [FLUCONAZOLE]	–	–	–	–	–	–	–	–	3.12 (≈ 10.2 µM)	3.12 (≈ 10.2 µM)	43
Nc1[nH]ncc1C(=O)Nc1nc2ccccc2s1	12.5 (≈ 48.2 µM)	19	31	12.5 (≈ 48.2 µM)	12.5 (≈ 48.2 µM)	31	31	50 (≈ 193 µM)	6.25 (≈ 24.1 µM)	3.12 (≈ 12.1 µM)	37
Nc1ncc(C(=O)Nc2nc3ccccc3s2)c(N)n1	25 (≈ 87.3 µM)	25	31	12.5 (≈ 43.7 µM)	50 (≈ 175 µM)	25	19	25 (≈ 87.3 µM)	6.25 (≈ 21.8 µM)	3.12 (≈ 10.9 µM)	37
N=c1c(C(=O)Nc2nc3ccccc3s2)cnc2sccn12	25 (≈ 76.4 µM)	25	31	12.5 (≈ 38.2 µM)	6.25 (≈ 19.1 µM)	25	37	25 (≈ 76.4 µM)	25 (≈ 76.4 µM)	12.5 (≈ 38.2 µM)	25
N#C/C(=C\NNc1ccccc1)C(=O)Nc1nc2ccccc2s1	12.5 (≈ 37.3 µM)	19	13	100 (≈ 298 µM)	25 (≈ 74.5 µM)	31	25	50 (≈ 149 µM)	12.5 (≈ 37.3 µM)	6.25 (≈ 18.6 µM)	31
NC1=Nc2ccccc2NC=C1C(=O)Nc1nc2ccccc2s1	25 (≈ 74.5 µM)	31	37	6.25 (≈ 18.6 µM)	6.25 (≈ 18.6 µM)	25	37	12.5 (≈ 37.3 µM)	25 (≈ 74.5 µM)	12.5 (≈ 37.3 µM)	25
O=C(N[C@H](CO)[C@H](O)c1ccc([N+](=O)[O-])cc1)C(Cl)Cl [CHLORAMPHENICOL]	6.25 (≈ 19.3 µM)	37	37	6.25 (≈ 19.3 µM)	6.25 (≈ 19.3 µM)	37	37	6.25 (≈ 19.3 µM)	–	–	–
Nc1c(C(=O)Nc2nc3ccccc3s2)cnn1-c1ccccc1	50 (≈ 149 µM)	19	31	12.5 (≈ 37.3 µM)	50 (≈ 149 µM)	19	19	50 (≈ 149 µM)	50 (≈ 149 µM)	12.5 (≈ 37.3 µM)	19
